In ChEMBL document CHEMBL1127568, “A new series of PDGF receptor tyrosine kinase inhibitors: 3-substituted quinoline derivatives” (J Med Chem, 1994):

Columns and labels:
[1] = target: T1, Platelet-derived growth factor receptor (Homo sapiens, UniProt P09619+P16234); experiment: Inhibition of human PDGF receptor phosphorylation; 0.015-0.025; format: protein-complex assay
Outline: (§1)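 PDGF receptor from NIH 3T3 cell lysates (cells made quiescent 24 h in 0.5% calf serum), stimulated with 10 ng/mL PDGF for 30 min at 4 °C and immunoprecipitated on Protein A beads. Each compound ran in at least two dose-response assays.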

[2] = target: Epidermal growth factor receptor (Homo sapiens, UniProt P00533); experiment: Concentration required to inhibit phosphorylation of isolated human epidermal growth factor tyrosine kinase receptor by 50%
Sequence of Epidermal growth factor receptor (P00533 whole entry): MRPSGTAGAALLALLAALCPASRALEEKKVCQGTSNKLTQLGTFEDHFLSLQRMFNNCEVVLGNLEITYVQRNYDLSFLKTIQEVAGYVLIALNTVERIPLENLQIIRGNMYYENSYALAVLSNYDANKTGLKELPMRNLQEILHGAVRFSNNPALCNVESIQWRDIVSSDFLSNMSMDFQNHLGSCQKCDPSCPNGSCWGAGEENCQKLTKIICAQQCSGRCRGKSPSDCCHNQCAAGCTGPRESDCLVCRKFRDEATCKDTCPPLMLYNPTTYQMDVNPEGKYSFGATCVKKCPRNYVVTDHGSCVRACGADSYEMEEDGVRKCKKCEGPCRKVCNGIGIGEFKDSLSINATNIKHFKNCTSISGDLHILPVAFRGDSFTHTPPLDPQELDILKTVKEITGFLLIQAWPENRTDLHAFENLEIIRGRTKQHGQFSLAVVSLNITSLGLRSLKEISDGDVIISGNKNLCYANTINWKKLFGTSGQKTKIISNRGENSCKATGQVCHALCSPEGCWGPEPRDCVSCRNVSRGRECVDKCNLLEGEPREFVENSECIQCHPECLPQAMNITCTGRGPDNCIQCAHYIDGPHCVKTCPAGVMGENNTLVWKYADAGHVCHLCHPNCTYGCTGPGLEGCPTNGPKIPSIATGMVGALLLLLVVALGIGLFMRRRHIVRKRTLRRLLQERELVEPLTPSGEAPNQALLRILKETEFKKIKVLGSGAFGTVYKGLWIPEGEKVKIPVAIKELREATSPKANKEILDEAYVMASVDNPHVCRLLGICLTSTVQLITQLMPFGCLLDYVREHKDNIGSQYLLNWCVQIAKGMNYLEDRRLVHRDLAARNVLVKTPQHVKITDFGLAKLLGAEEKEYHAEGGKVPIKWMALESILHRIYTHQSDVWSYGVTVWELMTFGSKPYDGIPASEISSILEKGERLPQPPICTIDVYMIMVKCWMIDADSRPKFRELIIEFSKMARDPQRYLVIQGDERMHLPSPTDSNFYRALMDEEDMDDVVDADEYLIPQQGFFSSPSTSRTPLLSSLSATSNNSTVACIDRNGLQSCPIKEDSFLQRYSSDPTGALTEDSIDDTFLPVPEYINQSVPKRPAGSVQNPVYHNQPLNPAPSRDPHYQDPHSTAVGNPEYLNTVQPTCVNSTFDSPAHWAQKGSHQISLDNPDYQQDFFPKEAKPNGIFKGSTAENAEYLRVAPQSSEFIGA

[3] = target: T1, Platelet-derived growth factor receptor; experiment: Inhibition of human PDGF receptor phosphorylation; 0.1-0.6; format: protein-complex assay
Outline: (§2)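 Receptor from quiescent NIH 3T3 cell lysates (24 h in 0.5% calf serum before lysis), stimulated with 10 ng/mL PDGF for 30 min at 4 °C, then immunoprecipitated with anti-PDGF receptor antibody on Protein A beads. Compound pre-incubated 10 min at 4 °C in 50 mM Tris, 10 mM MnCl2, pH 7.5. At least two dose-response assays per compound.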

[4] = target: T1, Platelet-derived growth factor receptor; experiment: Inhibition of human PDGF receptor phosphorylation; 0.1-0.25; format: protein-complex assay; outline: as §1
[5] = target: T1, Platelet-derived growth factor receptor; experiment: Inhibition of isolated human PDGF receptor phosphorylation; format: protein-complex assay
[6] = target: T1, Platelet-derived growth factor receptor; experiment: Inhibition of human PDGF receptor phosphorylation; 0.05-0.07; format: protein-complex assay; outline: as §1
[7] = target: T1, Platelet-derived growth factor receptor; experiment: Inhibition of human PDGF receptor phosphorylation; 0.02-0.03; format: protein-complex assay; outline: as §1
[8] = target: T1, Platelet-derived growth factor receptor; experiment: Inhibition of human PDGF receptor phosphorylation; 0.2-0.25; format: protein-complex assay; outline: as §1
[9] = target: T1, Platelet-derived growth factor receptor; experiment: Inhibition of human PDGF receptor phosphorylation; 0.001-0.005; format: protein-complex assay; outline: as §1
[10] = target: T1, Platelet-derived growth factor receptor; experiment: Inhibition of human PDGF receptor phosphorylation; 0.04-0.08; format: protein-complex assay; outline: as §1
[11] = target: T1, Platelet-derived growth factor receptor; experiment: Inhibition of human PDGF receptor phosphorylation; 0.1-0.8; format: protein-complex assay; outline: as §1
[12] = target: T1, Platelet-derived growth factor receptor; experiment: Inhibition of human PDGF receptor phosphorylation; 0.004-0.025; format: protein-complex assay; outline: as §1
[13] = target: T1, Platelet-derived growth factor receptor; experiment: Inhibition of human PDGF receptor phosphorylation; 1-2; format: protein-complex assay; outline: as §1
[14] = target: T1, Platelet-derived growth factor receptor; experiment: Inhibition of human PDGF receptor phosphorylation; 2-8; format: protein-complex assay; outline: as §1
[15] = target: T1, Platelet-derived growth factor receptor; experiment: Inhibition of human PDGF receptor phosphorylation; 6-10; format: protein-complex assay
[16] = target: T1, Platelet-derived growth factor receptor; experiment: Concentration required to inhibit phosphorylation of isolated human PDGF receptor by 50%; 0.3-1; format: protein-complex assay; outline: as §1
[17] = target: T1, Platelet-derived growth factor receptor; experiment: Inhibition of human PDGF receptor phosphorylation; 0.02-0.08; format: protein-complex assay
[18] = target: T1, Platelet-derived growth factor receptor; experiment: Inhibition of human PDGF receptor phosphorylation; 0.1-0.2; format: protein-complex assay; outline: as §1
[19] = target: T1, Platelet-derived growth factor receptor; experiment: Inhibition of human PDGF receptor phosphorylation; 0.07-0.15; format: protein-complex assay
[20] = target: T1, Platelet-derived growth factor receptor; experiment: Inhibition of human PDGF receptor phosphorylation; 0.025-0.03; format: protein-complex assay; outline: as §1
[21] = target: cAMP-dependent protein kinase (PKA) (Homo sapiens, UniProt P22694+P17612+P22612); experiment: Test for the inhibition of protein kinase A; format: protein assay
[22] = target: T1, Platelet-derived growth factor receptor; experiment: Inhibition of human PDGF receptor phosphorylation; 2-10; format: protein-complex assay; outline: as §1
[23] = target: T1, Platelet-derived growth factor receptor; experiment: Inhibition of human PDGF receptor phosphorylation; 0.03-0.1; format: protein-complex assay; outline: as §2

Structure (SMILES)	IC50 [2]	IC50 [5]	also measured
COc1ccc(-c2cnc3cc(OC)c(OC)cc3c2)s1	> 20 µM		IC50 [4]: 0.25 µM
COc1cc2cc(N)cnc2cc1OC	> 20 µM	> 50 µM	
COc1ccc2ncc(-c3ccsc3)cc2c1	> 20 µM		IC50 [6]: 0.07 µM
COc1ccc2cc(-c3cccnc3)cnc2c1OC	> 25 µM	> 50 µM	
Cc1ccc(C)c2ncc(-c3ccsc3)cc12	> 20 µM	> 50 µM	
c1ccc2ncc(-c3ccsc3)cc2c1	> 20 µM		IC50 [8]: 0.25 µM
Cc1cc(C)c2cc(-c3ccsc3)cnc2c1	> 20 µM		IC50 [9]: 0.005 µM
Fc1cccc2ncc(-c3ccsc3)cc12		0.02 µM	
COc1cc2cc(-c3sccc3Cl)cnc2cc1OC	> 20 µM	1 µM	
Fc1ccc2cc(-c3ccsc3)cnc2c1	> 20 µM		IC50 [12]: 0.025 µM
COc1cc2cc(O)cnc2cc1OC	> 20 µM	≥ 20 µM	
Oc1cc2cc(-c3cccnc3)cnc2cc1O	0.5 µM		IC50 [15]: 10 µM
COc1cc2cc(C#CC3CCCCC3)cnc2cc1OC	> 20 µM		IC50 [16]: 1 µM
C(=C\c1cnc2ccccc2c1)/c1ccccc1	> 20 µM		IC50 [18]: 0.2 µM
COc1cc2cc([N+](=O)[O-])cnc2cc1OC	> 20 µM	> 50 µM	
COc1cc(OC)c2cc(-c3ccsc3)cnc2c1	> 20 µM		IC50 [20]: 0.03 µM; IC50 [21]: > 200 µM
COc1ccc(-c2cnc3cc(OC)c(OC)cc3c2)cc1OC	> 20 µM		IC50 [22]: 10 µM
COc1ccc(/C=C/c2cnc3cc(OC)c(OC)cc3c2)cc1	> 20 µM		IC50 [23]: 0.1 µM
COc1cc2cc(-c3cc(OC)c(OC)c(OC)c3)cnc2cc1OC	> 20 µM	> 50 µM	

Now from value to compound, other results behind:

IC50 [2]	IC50 [5]	Structure (SMILES)	also measured
> 20 µM		COc1cc2cc(-c3cccc(F)c3)cnc2cc1OC	IC50 [1]: 0.025 µM
> 20 µM		COc1cc2cc(-c3c[nH]c4ccccc34)cnc2cc1OC	IC50 [3]: 0.6 µM
> 20 µM		COc1cc2cc(-c3ccc(O)cc3)cnc2cc1OC	IC50 [7]: 0.03 µM
> 20 µM		COc1cc2cc(-c3cccs3)cnc2cc1OC	IC50 [10]: 0.08 µM
> 25 µM		COc1cc2cc(-c3cccnc3)cnc2cc1OC	IC50 [11]: 0.8 µM
> 20 µM	> 30 µM	COc1cc2cc(-c3ccc(OCc4ccccc4)cc3)cnc2cc1OC	
> 20 µM		COc1cccc(-c2cnc3cc(OC)c(OC)cc3c2)c1	IC50 [13]: 2 µM
> 20 µM		c1ccc2ncc(-c3c[nH]c4ccccc34)cc2c1	IC50 [14]: 8 µM
> 20 µM	≥ 20 µM	COc1cc2cc(-c3ccc4ccccc4c3)cnc2cc1OC	
> 20 µM	2 µM	COc1cc2cc(-c3ccccc3OC)cnc2cc1OC	
> 20 µM	> 50 µM	COc1ccc2cc(-c3c[nH]c4ccccc34)cnc2c1OC	
> 20 µM		COc1cc2cc(NCc3ccccc3)cnc2cc1OC	IC50 [17]: 0.08 µM
> 20 µM		COc1cc2cc(-c3ccccc3)cnc2cc1OC	IC50 [19]: 0.15 µM
